{
  "source": "ChEMBL document CHEMBL1124192",
  "about": "“Cyclopentenylcytosine. A carbocyclic nucleoside with antitumor and antiviral properties” (J Med Chem, 1988)",
  "key": {"[1]": {"tested_on": "Vaccinia virus", "experiment": "Dose of compound required to inhibit the vaccinia lederle CA virus induced cytopathogenic effects", "type": "functional", "conditions": "Orthopoxvirus vaccinia; read-out: ID50 (the source's name)", "in_short": "(§1)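 Southern Research CPE inhibition test in Vero host cells. Confluent monolayers in 96-well plates received drug (minimum seven concentrations, cytotoxic to noncytotoxic) plus virus at 32 CCID50 per 0.1 mL, in triplicate, with cell, virus and drug-cytotoxicity controls. Incubated at 37 °C, 2% CO2. CPE scored microscopically at 3–4 days. VR = 0.1 × sum of CE-grade differences from virus control, halved for partially cytotoxic wells.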"}, "[2]": {"tested_on": "Vaccinia virus", "experiment": "Degree of inhibition of virus-induced cytopathogenic effect and the degree of cytotoxicity produced by compound against vaccinia lederle CA virus", "type": "functional, Orthopoxvirus vaccinia", "in_short": "as §1"}},
  "data": [
    {"compound": "Nc1ncnc2c1ncn2[C@@H]1O[C@H](CO)[C@@H](O)[C@@H]1O", "note": "[VIDARABINE]", "values": [
      {"measurement": "IC50", "setting": "[1]", "value": 9.8, "unit": "µg/mL"},
      {"measurement": "Virus rating", "setting": "[2]", "value": 3.1}
    ]}
  ]
}
